This is a sample that favours compounds with a hit; in the whole collection about 1.4% have one here.
Vif inh = blocks HIV Vif function | HEK293T cells, Vif self-association by quenched fluorescence, imaging, 24 h | inhibition, % at 7.49 µM | 340,000 tested, 0.35% active; in the data active = inhibition above about 50%, passing the limit was not always enough
CAL PDZ FP-1 = inhibitors of human CAL PDZ peptide binding; Q9HD26; purified CAL PDZ, TMR-peptide fluorescence polarization, 1 h; inhibition, % at 24.9 µM; 300,000 tested, 0.92% active; AID 602252;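 active = mean inhibition of at least 30% with at least half of replicates also reaching 30%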
CDK5 p35 inh = inhibitors of human CDK5/p35 kinase. Q00535+Q15078. Recombinant CDK5/p35, ADP-Glo luminescence, 60 min. inhibition, % at 10 µM. 330,000 tested, 0.01% active. AID 488839;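 active = highest replicate inhibition of at least 50% and at least 75% of replicates reaching 50%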
Target sequence (Q00535 whole entry, looked up): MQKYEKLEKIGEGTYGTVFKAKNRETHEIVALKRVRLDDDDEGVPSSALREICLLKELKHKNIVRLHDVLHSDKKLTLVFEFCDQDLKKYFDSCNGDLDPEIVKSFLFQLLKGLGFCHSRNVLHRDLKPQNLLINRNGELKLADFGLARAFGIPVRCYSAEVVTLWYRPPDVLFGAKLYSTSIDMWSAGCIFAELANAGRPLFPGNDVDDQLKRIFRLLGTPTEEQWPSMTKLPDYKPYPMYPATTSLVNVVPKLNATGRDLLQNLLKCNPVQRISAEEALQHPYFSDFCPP
Target sequence (Q15078 whole entry, looked up): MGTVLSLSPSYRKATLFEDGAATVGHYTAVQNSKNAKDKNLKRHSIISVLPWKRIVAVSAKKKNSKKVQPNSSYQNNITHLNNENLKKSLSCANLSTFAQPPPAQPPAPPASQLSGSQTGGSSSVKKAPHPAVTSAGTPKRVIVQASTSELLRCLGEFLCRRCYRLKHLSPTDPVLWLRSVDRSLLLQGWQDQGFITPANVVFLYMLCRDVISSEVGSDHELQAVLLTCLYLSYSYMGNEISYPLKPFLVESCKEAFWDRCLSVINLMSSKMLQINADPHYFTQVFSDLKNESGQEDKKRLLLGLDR
N-glyco inh = blocks N-linked glycosylation in D54 reporter cells. reporter increase, % at 12.5 µM. 360,000 tested, 0.23% active. D54 ERlucT glycosylation luciferase reporter, 24 h; percent of 100 nM tunicamycin response;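 active = mean luciferase reporter signal, scaled so untreated is 0 and the glycosylation-blocking control 100, at or above a set limit in every replicate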;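 note: luciferase carries N-glycosylation sites so blocking glycosylation raises the light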
PvdQ inh = P. aeruginosa PvdQ acylase inhibition; purified PvdQ acylase, fluorescence plate reader; inhibition, % at 10 µM; 340,000 tested, 0.063% active; AID 488965; in the data active = inhibition above about 30%, passing the limit was not always enough
CAL PDZ FP-2 = inhibitors of human CAL PDZ peptide binding. 330,000 tested, 0.02% active. purified CAL PDZ, TMR-peptide fluorescence polarization, 1 h. inhibition, % at 20 µM. Q9HD26;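 active = highest replicate inhibition of at least 40%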
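Test system: purified CerCALP PDZ construct; Compound dosing: one concentration, 20 µM compound; Also added: TMR-labelled reporter peptide T*-PRC34 bound in PDZ groove; Read-out: inhibition from polarization loss; Controls: unlabelled peptide and DMSO controls; Signal: FP readout, S and P plane fluorescence; Incubation: 1 h at RT.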
Of the large screens only hits and unclear results are named; the others gave an inactive call.

CC(C)NC(=O)NS(=O)(=O)c1cnccc1NC1CC2CCC1C2 (stereo unspecified)	CAL PDZ FP-1 69
CCCCOc1ccc(C(=O)NCC(=O)NC2CCN(Cc3ccccc3)CC2)cc1	none (no result: CAL PDZ FP-1)
c1ccc2nc(N3CCOCC3)c(N3CCCC3)nc2c1	CAL PDZ FP-1 71
Cc1cc(-c2n[nH]c(=S)n2-c2ccccc2C)cs1	CAL PDZ FP-1 62
NC(=O)NCC(=O)N1CCC(C(O)(c2ccccc2)c2ccccc2)CC1	CAL PDZ FP-1 79.1
O=C(NCCCn1ccnc1)C(=O)NCC(c1cccnc1)N1CCN(c2ccccc2)CC1 (stereo unspecified)	Vif inh 53.7
COc1ccccc1N1CN(S(=O)(=O)c2ccc(C)cc2)c2nc3ccccc3nc21	CAL PDZ FP-1 110.0
COCC(=O)Nc1cc(C)cn(Cc2ccccc2Cl)c1=O	none (no result: CAL PDZ FP-1)
O=C1NC(c2cccc(OCc3ccccc3)c2)Nc2ccccc21 (stereo unspecified)	none
Cc1cccc(NC(=O)CN(C)C(=O)Cc2ccc(-c3ccccc3)cc2)c1C	none (no result: CAL PDZ FP-1, CDK5 p35 inh, PvdQ inh, CAL PDZ FP-2)
O=C(N/N=C/c1ccc(O)cc1)Nc1cccc2nsnc12	CAL PDZ FP-1 31.5
CCOC(=O)c1[nH]c(C)c(C(=O)Nc2cc(Cl)ccc2C)c1C	N-glyco inh 29.2 (no result: CAL PDZ FP-1)
Cc1ccc2c(COC(=O)c3ccccc3OC(F)F)cc(=O)oc2c1	Vif inh 52
COc1ccc(Cn2c(=S)[nH]c3cc(OC)c(OC)cc3c2=O)cc1	none
CC(O)CN(C)CC/C=C1/c2ccccc2CSc2ccccc21 (stereo unspecified)	Vif inh 86
O=C(O)CSC(C(=O)Nc1ccc(Br)cc1)c1ccc(Cl)cc1 (stereo unspecified)	CAL PDZ FP-1 135.2
CN(c1ccc(OCC(=O)OCC(=O)Nc2ccccc2F)cc1)S(=O)(=O)c1cccs1	none
CC(=O)c1sc(NC(=O)COc2ccc([N+](=O)[O-])cc2)nc1C	Vif inh 98
COC(=O)c1c(C)[nH]c(C(=O)COC(=O)Cn2cc(C(F)(F)F)ccc2=O)c1C	none
Cc1cc(C(=O)N2CCCC(N3CCN(c4cccc(Cl)c4)CC3)C2)n(C)n1 (stereo unspecified)	none
COc1ccc(N/C=C/C(=O)c2ccc(OC)c(OC)c2)cc1	none
Nc1nnn(CC(=O)N/N=C/c2cccc(Cl)c2)n1	Vif inh 61 (no result: CAL PDZ FP-1)
O=S(=O)([N-]c1nc2ccccc2nc1-n1cc[n+](Cc2ccccc2)c1)c1ccccc1	N-glyco inh 40
O=C(c1cc2cc(Cl)ccc2[nH]1)N1CCN(Cc2ccc3c(c2)OCO3)CC1	none
COC(=O)c1sc2nc(C)nc(SCC(=O)C(C)(C)C)c2c1C	CAL PDZ FP-1 43 (no result: Vif inh)
COC(=O)c1cc2ccsc2n1Cc1cccc(F)c1	CAL PDZ FP-1 79
Cc1cccn2c(=O)c3cc(C(=O)NCCN4CCOCC4)c(=N)n(CCc4ccccc4)c3nc12	N-glyco inh 31
O=C(Nc1ccnc(-c2cccnc2)n1)c1cccs1	Vif inh 119 (no result: CAL PDZ FP-1)
Cc1cc(C)c(CN2CCN(C(=O)Cn3cnc4c(OCc5ccccc5)ncnc43)CC2)c(C)c1	none
CCOCCCNC(=O)c1ccc(/C=C2\Oc3ccccc3N(C)C2=O)cc1	none
Cc1ccc(C)c(S(=O)(=O)N2CCCCC2CCNC(=O)C(=O)NCc2ccco2)c1 (stereo unspecified)	none
O=C(Cc1ccccc1)Nc1nc2ccccc2[nH]1	none
CC(=O)N/N=C(/C)c1ccc(NC(=O)c2csc(C)c2C)cc1	none
CCN(c1ccc(OC)cc1)S(=O)(=O)c1ccc2c(c1)CC(C)N2C(=O)C1CC1 (stereo unspecified)	none (no result: CDK5 p35 inh)
O=C(NC(=C(Cl)Cl)S(=O)(=O)c1ccc(Cl)cc1)c1ccccc1	N-glyco inh 58.7
CCN1C(=O)CS/C1=N\S(=O)(=O)c1ccc(C)cc1	none
COc1ccc(C(=O)c2sc(Nc3ccccc3)nc2N)cc1OC	N-glyco inh 33
CCOc1nc(N2CCCCC2)nc(-n2cc(-c3ccccc3)nn2)n1	Vif inh 55
O=C(CN1C(=O)C2CC=CCC2C1=O)Nc1nc2ccccc2[nH]1 (stereo unspecified)	CAL PDZ FP-1 46.9 (no result: CAL PDZ FP-2)
COc1ccc(-c2nc3ccccc3[nH]2)cc1	none
COc1cc(C(=O)Nc2cc3c(cc2N2CCCCC2)n(C)c(=O)n3C)cc(OC)c1OC	N-glyco inh 42
O=Nc1c(O)[nH]c2ccc(F)cc12	none
Cc1cccn2c(=O)c3cc(C(=O)NC4CCCC4)c(=N)n(CCc4ccccc4)c3nc12	N-glyco inh 30
CCNC(=S)N1CCC(C(O)(c2ccccc2)c2ccccc2)CC1	none
Cn1c(=O)n(C)c2cc3[nH]cnc3cc21	CAL PDZ FP-1 42.0
O=C(OCC(=O)N1CCN(C(=O)c2ccco2)CC1)c1cncc(Br)c1	CAL PDZ FP-1 35.5
COc1ccc(CCNC(=O)/C=C\c2ccccc2)cc1OC	none
FC(F)(F)c1ccccc1Cc1c(C2CCCCC2)nc2c3ccccc3ccn12	none (no result: Vif inh, CAL PDZ FP-1, CDK5 p35 inh, PvdQ inh, CAL PDZ FP-2)
Cc1ccc(S(=O)(=O)/C(C#N)=C/c2c(N3CC(C)OC(C)C3)nc3ccccn3c2=O)cc1 (stereo unspecified)	Vif inh 67
Cc1ccc2c(COC(=O)CNC(=O)c3ccccc3)cc(=O)oc2c1	none
Cc1ccc(-c2nc3c(c(=O)[nH]c(=O)n3Cc3ccccc3)n2C)o1	CAL PDZ FP-1 31
CCc1noc(C)c1C(=O)NNC(=O)c1ccc(Br)cc1	none
Cn1c(N)c(C(=O)COC(=O)c2ccccn2)c(=O)n(C)c1=O	none
Cc1cc(C(=O)NN)c(C)o1	none
CC(C)c1ccc(S(=O)(=O)N2CCN(C(=O)c3cccc(F)c3)CC2)cc1	CAL PDZ FP-1 46 (no result: Vif inh)
Cc1ccc(C(=O)N2CCCC(CCC(=O)NCc3ccccc3F)C2)cn1 (stereo unspecified)	none
COC(=O)c1ccccc1NC(=O)CSc1nncn1C	CAL PDZ FP-1 54.7
COc1ccc(S(=O)(=O)N2CCN(C(=O)c3ccco3)CC2)c(C)c1C	CAL PDZ FP-1 75
Cc1cc(C)c(C)c(OC(=O)c2sc(Cl)nc2C)c1	N-glyco inh 38
Cc1c(NC2(C#N)CCCC2)c(=O)n(-c2ccccc2)n1C	CAL PDZ FP-1 78
CCCn1c(SCC(=O)N(C)CC(=O)Nc2ccc(C)cc2)n[nH]c1=O	none
COc1ccc(C(=O)/C=C/c2ccccc2)c(OC)c1	none
CCN1C(=O)CS/C1=N\S(=O)(=O)c1ccccc1	CAL PDZ FP-1 76
Cc1cc(NC(=O)CCN2C(=O)C3C4CCC(C4)C3C2=O)cc(C)c1Br (stereo unspecified)	none
Cc1ccc2c(c1)c1ncnc(N3CCOCC3)c1n2C	CAL PDZ FP-1 42
COc1cc(C(=O)NC2CCN(C)CC2)ccc1Nc1ncc2c(n1)N(C1CCCC1)CCC(=O)N2C(C)C	N-glyco inh 59
COc1ccc(C2=C(C=O)Cc3ccccc3O2)cc1	PvdQ inh 110
